Source: PubChem BioAssay
SENP8 block-1 – blocks human SENP8 cleavage of Nedd8 substrate. recombinant SENP8, Nedd8 substrate fluorescence. inhibition, % at 20 µM. 360,000 tested, 0.64% active; in the data active = inhibition mostly above about 40%, no sharp cut-off; inactive = mostly below about 27%
Target sequence (Q96LD8 whole entry, looked up): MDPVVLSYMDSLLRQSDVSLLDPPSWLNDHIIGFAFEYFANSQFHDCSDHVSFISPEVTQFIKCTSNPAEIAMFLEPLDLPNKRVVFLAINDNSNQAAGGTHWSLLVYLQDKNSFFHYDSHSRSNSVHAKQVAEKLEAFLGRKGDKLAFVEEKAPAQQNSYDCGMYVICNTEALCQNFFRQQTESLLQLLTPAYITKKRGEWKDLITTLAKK
SENP1 FRET inh – SENP1 (human) catalytic domain inhibition; Q9P0U3; recombinant SENP1 catalytic domain, CyPet-SUMO1-YPet FRET cleavage; inhibition, % at 10 µM; 360,000 tested, 0.21% active;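 active = inhibition at least 30% at 10 µM, raw YFP signal under a set limit, fluorescence ratio 0.5 to 1.5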;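 note: 0% = enzyme with DMSO and 100% = no enzyme wells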
Target sequence (Q9P0U3 419-644 limits assumed): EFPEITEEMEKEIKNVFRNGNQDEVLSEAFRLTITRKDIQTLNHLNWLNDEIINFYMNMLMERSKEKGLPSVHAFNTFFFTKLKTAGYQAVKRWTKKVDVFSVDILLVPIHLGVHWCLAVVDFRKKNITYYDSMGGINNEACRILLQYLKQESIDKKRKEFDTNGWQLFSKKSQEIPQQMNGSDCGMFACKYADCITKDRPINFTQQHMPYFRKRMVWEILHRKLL
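System: Recombinant human SENP1 catalytic domain, His6-tagged | Incubation: Enzyme reaction for 50 min at room temperature, dark | Medium: Tris pH 8 with BME, BSA, NP40 and catalase | Also added: 25 nM SUMO1 FRET substrate | Compound: 10 µM single point, 0.5% DMSO | Measured by: FRET fluorescence in CFP and YFP emission channels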
SENP8 block-2 – SENP8 protease inhibition; Q96LD8; purified SENP8, Z-RLRGG-aminoluciferin cleavage, luminescence; inhibition, % at 10 µM; 330,000 tested, 1.2% active; AID 2540; in the data active = inhibition above about 50%
SENP7 block – inhibitors of human SENP7 protease | Q9BQF6 | recombinant SENP7, Z-RLRGG-aminoluciferin luminescence, 40 min | inhibition, % at 5 µM | 330,000 tested, 1.5% active | AID 434973;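 active = inhibition above about 50% at the single test dose, limit read from the data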;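 note: plate controls were DMSO with enzyme for no effect and no enzyme buffer wells for full effect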
SENP6 block – inhibitors of human SENP6 protease. Q9GZR1. Recombinant SENP6 catalytic domain, aminoluciferin luminescence. inhibition, % at 10 µM. 330,000 tested, 1.8% active. AID 2599;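 active = inhibition above about 50% at the single tested dose, limit read from the data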;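 note: plate controls were DMSO wells with enzyme for no effect and DMSO wells lacking enzyme for full effect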
HSP90 inh – HSP90 refolding inhibition in rabbit reticulocyte lysate. luciferase refolding luminescence, 3 h. inhibition, % at 5.6 µM. 290,000 tested, 0.91% active. AID 1789;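 active = inhibition above the screen-wide mean plus 3 SD, computed separately per campaign, cut at about 16% in these data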;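 note: 0% = DMSO wells and 100% = 60 µM geldanamycin wells; inhibitors lower the luminescence because luciferase stays unfolded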
HSP90 inh confirm – HSP90 inhibition, confirmation assay | AID 1846 | inhibition, % at 5.9 µM | rabbit reticulocyte lysate, luciferase refolding luminescence, 3 h | 2,300 tested, 64% active | shares compounds with HSP90 inh; in the data active = inhibition above about 18%;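 note: 0% = vehicle wells and 100% = reference inhibitor wells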
luciferase ctr – counter-screen for HSP90 inhibitors: inhibitors of firefly luciferase; AID 1847; inhibition, % at 5.9 µM; 2,300 tested, 48% active; purified native firefly luciferase, luminescence; shares compounds with HSP90 inh;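 active = inhibition above the mean inhibition of all tested sample wells plus 3 SD, cut at about 10% in these data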;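 note: 0% = DMSO with luciferase and 100% = wells lacking luciferase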
Active calls of the source: *; nt = not tested or not shown. This is a sample that favours compounds with a hit; in the whole collection about 2.9% have one here.

SMILES	SENP8 block-1	SENP1 FRET inh	SENP8 block-2	SENP7 block	SENP6 block	HSP90 inh	HSP90 inh confirm	luciferase ctr
CC(=O)Nc1ccc(NC(=O)/C=C/c2ccccc2)cc1	7	-1	2	-10	-2	2	nt	nt
Cc1cc(C)c2nc(N3CCC(C(=O)NCCCN4CC(C)CC(C)C4)CC3)sc2c1 (centres undefined)	5	1	-6	1	-12	31*	40*	6
O=S(=O)(c1ccccc1)N(CC(O)CN1CCCC1)c1ccccc1 (centres undefined)	13	-2	-2	8	-17	3	nt	nt
Clc1cccc(-c2nc3c4ccccc4ccn3c2Cc2ccsc2)c1	-253	-5	nt	nt	nt	nt	nt	nt
CCC1CN(S(=O)(=O)c2cc(-c3cc(C)no3)ccc2OC)c2cc(C)ccc2O1 (centres undefined)	3	0	3	8	1	6	nt	nt
O=C(N/N=C/c1sc2ccccc2c1O)c1ccccc1	-54	-29	2	3	40	5	nt	nt
O=C(Nc1cccc(-c2cn3c(n2)SCC3)c1)c1ccc2ccccc2n1	6	-4	1	7	-17	50*	31*	-1
COc1cccc(N2CCN(C(=O)c3ccc4ccccc4c3)CC2)c1	-4	-8	-10	-16	-3	nt	nt	nt
N#CCCN(C(=O)COC(=O)c1ccc(Cl)nc1)c1ccc2c(c1)OCCO2	8	0	nt	nt	nt	nt	nt	nt
Cc1ccc(NC(=O)Cn2cnc3c(NCc4ccccc4)ncnc32)cc1C	7	1	nt	6	nt	nt	nt	nt
COc1ccc(S(=O)(=O)N2CCN(C(=O)/C=C/c3ccco3)CC2)cc1	-5	-6	-2	-4	6	nt	nt	nt
O=C(NC1CCCCC1)c1noc2c1CCCCC2	10	-1	1	17	9	19*	31*	14*
Cc1nnc2sc(-c3ccc(N(C)C)cc3)nn2c1=O	-285	-22	1	7	-3	20*	8	-10
CCOc1ccccc1-n1c(SCC(=O)Nc2ccccc2C(=O)O)nc2ccccc2c1=O	4	-1	-5	5	-29	50*	56*	37*
CCc1nn(CC(=O)NCCCN2CCOCC2)c(=O)c2cc3c(OC)cccc3n12	-374	2	nt	nt	nt	nt	nt	nt
Cc1cc(NC(=O)c2cccc(COc3ccc(Br)cc3)c2)no1	4	2	9	0	11	21*	64*	53*
C#Cc1ccc(NC(=O)C2(C)CCN2C(=O)c2cc(C)n(C)n2)cc1 (centres undefined)	19	2	nt	nt	nt	nt	nt	nt
C/C(=N\OC(=O)c1ccc(F)cc1)c1sc(-c2ccc(Cl)cc2)nc1C	-413	0	-1	3	-20	nt	nt	nt
Cc1cc(C(=O)N/N=C/c2ccc(O)c(O)c2O)c(C)n1-c1ccccc1	39	-5	nt	nt	nt	17*	2	-20
COc1ccc(OCC(=O)N/N=C2\CCCCc3ccccc32)cc1	3	2	-7	-11	-17	-3	nt	nt
CCN(CC)C(=O)c1cccc(NC(=O)c2ccccc2OCc2c(C)noc2C)c1	8	0	0	4	-5	nt	nt	nt
COc1ccc(/C=N/NC(=O)c2ccc(NC(=O)c3cccc([N+](=O)[O-])c3)cc2)c(C(=O)O)c1OC	-18	1	-7	-3	-5	-4	nt	nt
O=C(Nc1ccccc1N1CCCCC1)c1ccc(-c2cccc(Cl)c2)o1	-21	4	2	7	7	-1	nt	nt
CC1(C(=O)NS(=O)(=O)c2cccs2)CCN1C(=O)c1ccccc1CCc1ccccc1 (centres undefined)	21	2	nt	nt	nt	nt	nt	nt
CC1CN(CC(=O)Nc2nc3ccccc3s2)CC(C)O1 (centres undefined)	-24	-27	5	-1	-15	2	nt	nt
SMILES	SENP8 block-1	SENP1 FRET inh	SENP8 block-2	SENP7 block	SENP6 block	HSP90 inh	HSP90 inh confirm	luciferase ctr
O=C(/C=C/c1ccc2c(c1)OCO2)Nc1nc2ccccc2s1	-440	-13	-16	-8	-11	25*	62*	20*
COc1ccc(C(=O)OCCOc2ccccc2C(C)=O)c(O)c1	4	0	3	1	13	28*	7	-4
CC(=O)OCC(=O)C1(O)CCC2C3CCC4=CC(=O)CCC4(C)C3C(O)CC21C (centres undefined)	5	5	nt	nt	nt	nt	nt	nt
CCOC(=O)c1c(-c2ccc(C)o2)csc1NC(=S)NC(=O)c1ccccc1Br	14	2	-5	-7	-4	21*	5	-6
CCc1cc2c(-n3nc(C)cc3C)ncnc2s1	4	2	-1	-1	1	39*	-2	-2
Cc1nc2cc(NC(=O)NC(C)(C)C)ccc2n1C	23	0	1	1	6	0	nt	nt
COc1ccc(C(=O)N2CCOCC2)cc1S(=O)(=O)N1CCCc2ccccc21	6	1	6	0	14	20*	1	-6
O=C(Nc1ccc(-c2cn3c(n2)SCC3)cc1)c1ccc2ccccc2n1	23	5	-6	1	-3	2	nt	nt
COc1ccccc1OCc1ccc(C(=O)N(C)c2ccccc2)o1	5	1	6	6	17	32*	4	-2
O=C(Oc1ccc[nH]c1=O)c1cc([N+](=O)[O-])cc([N+](=O)[O-])c1	32	3	66*	43	88*	13	5	2
COc1ccccc1NS(=O)(=O)c1ccc(C)c(NS(=O)(=O)c2cc(C(=O)O)cc(C)c2C)c1	-1	0	0	0	0	2	nt	nt
Cc1ccc2nc(-c3cc(-c4ccccc4)no3)cn2c1	-233	-1	32	90*	44	25*	69*	58*
CNC(=O)Cn1nc(-c2ccc(Cl)cc2)c2ccccc2c1=O	22	-2	-8	-9	-14	-1	nt	nt
O=C(NCc1ccco1)C1CCCN(S(=O)(=O)Cc2ccccc2)C1 (centres undefined)	13	2	-9	-18	-14	49*	-2	-8
CC1=C(C(=O)N2CCCCCC2)CC(CC(=O)NCC2CCCCC2)C(=O)N1CCCN1CCCC1=O (centres undefined)	-2	2	nt	nt	nt	nt	nt	nt
COC(=O)N1C(=O)[C@](c2ccccc2)(C(C)C)N1C(=O)OC	8	1	3	-5	0	31*	3	-2
CC(=O)c1ccc(N=Nc2c(C)[nH]n(-c3ccccc3)c2=O)cc1	48*	1	-1	2	-6	35*	60*	-10
O=C(Nc1ccc2nc3n(c(=O)c2c1)CCCCC3)c1c(F)ccc([N+](=O)[O-])c1F	15	3	-2	-2	6	24*	6	3
CC(=O)c1ccc(NC(=O)Nc2cccc3ccccc23)cc1	-24	-1	-12	6	-10	-5	nt	nt
CCOC(=O)Nc1cc(C(=O)OCC)c(C)nc1C	21	-1	-8	-1	-3	27*	3	-3
